Data as given in paper PMC5569452 (Iranian Journal of Basic Medical Sciences, 2017).
Counter-ions that a name gives are not always drawn.

Columns and labels:
isolated rat atria [1] = test: Spontaneously beating isolated rat atria, atria contraction rate; conditions: for ACR increase, percentage over the base line: compound alone, 100 μM; for isoprenaline-induced ACR in presence of compound: isoprenaline 10^-6 M + compound 10^-4 M
How it was run: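 Male Wistar rats (250-350 g) given reserpine 5 mg/kg i.p. 24 hr before euthanasia; thiopental 80 mg/kg i.p. anaesthesia. Whole atria hung at ~0.5 g resting tension in Krebs-Henseleit (95% O2/5% CO2, 37 °C, pH 7.4), equilibrated 30 min. Solvent or test compound (10 or 100 μM) added; after 20 min, cumulative isoprenaline. Contractions counted per minute; % increase over baseline; mean ± SEM, 5-6 experiments.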

isolated rat atria [2] = test: Spontaneously beating isolated rat atria, atria contraction force
PDE3A = PDE3A (Homo sapiens, UniProt Q14432); test: PDE assay kit; type: biochemical
[3] = Cont: solvent + 1 μM isoprenaline (isoprenaline alone)
[4] = compound 100 μM, cumulative isoprenaline

Chain of PDE3A (Q14432 whole entry): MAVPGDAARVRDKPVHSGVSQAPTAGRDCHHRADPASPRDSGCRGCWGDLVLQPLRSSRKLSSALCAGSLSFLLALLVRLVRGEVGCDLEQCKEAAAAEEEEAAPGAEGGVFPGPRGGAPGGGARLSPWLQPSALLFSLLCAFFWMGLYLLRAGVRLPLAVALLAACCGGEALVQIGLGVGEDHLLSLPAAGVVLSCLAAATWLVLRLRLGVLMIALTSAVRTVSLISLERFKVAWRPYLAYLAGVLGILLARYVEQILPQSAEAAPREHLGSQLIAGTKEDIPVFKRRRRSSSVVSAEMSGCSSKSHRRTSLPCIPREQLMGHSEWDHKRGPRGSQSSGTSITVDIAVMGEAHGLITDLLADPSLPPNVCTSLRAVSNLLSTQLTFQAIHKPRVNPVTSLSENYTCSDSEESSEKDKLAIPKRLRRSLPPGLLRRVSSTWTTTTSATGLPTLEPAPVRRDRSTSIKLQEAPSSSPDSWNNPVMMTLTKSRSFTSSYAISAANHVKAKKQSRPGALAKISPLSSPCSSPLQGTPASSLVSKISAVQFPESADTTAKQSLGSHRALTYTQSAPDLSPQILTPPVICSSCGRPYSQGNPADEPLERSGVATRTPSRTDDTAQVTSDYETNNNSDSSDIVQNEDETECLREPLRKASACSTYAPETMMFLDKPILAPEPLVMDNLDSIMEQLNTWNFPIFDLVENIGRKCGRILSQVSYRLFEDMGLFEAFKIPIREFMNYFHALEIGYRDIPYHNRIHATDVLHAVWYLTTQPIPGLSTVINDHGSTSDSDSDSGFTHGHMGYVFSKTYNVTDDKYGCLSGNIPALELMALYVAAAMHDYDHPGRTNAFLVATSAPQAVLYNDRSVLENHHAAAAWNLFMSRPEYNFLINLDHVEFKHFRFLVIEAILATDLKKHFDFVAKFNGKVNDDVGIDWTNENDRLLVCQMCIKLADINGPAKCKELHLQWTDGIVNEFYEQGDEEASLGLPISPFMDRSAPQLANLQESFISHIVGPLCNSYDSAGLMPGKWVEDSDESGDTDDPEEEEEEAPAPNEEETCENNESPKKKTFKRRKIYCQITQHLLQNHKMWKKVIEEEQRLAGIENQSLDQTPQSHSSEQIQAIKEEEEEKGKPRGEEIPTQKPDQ

CN(C(=O)CCCOc1ccc2[nH]c(=O)ccc2c1)C1CCCCC1 [cilostamide, 4-(1,2-dihydro-2-oxoquinolin-6-hydroxy)-N-cyclohexyl-N-methylbutanamide]
ACR increase, percentage over the base line (isolated rat atria [1]): 42±10%
isoprenaline-induced ACR in presence of compound (isolated rat atria [1]): 51±11 % HSBL
maximum ACFmax in combination with isoprenaline (isolated rat atria [2]; compound + isoprenaline 3×10^-6 M): 25±5 % HSBL
maximum ACFmin in combination with isoprenaline (isolated rat atria [2]; compound + isoprenaline 10^-6 M): 39 ±7 % HDBL
potentiation of the effect of isoprenaline on ACF (isolated rat atria [2]; compound added 20 min before isoprenaline): about 2.86 fold
ACFmax within 20 min (isolated rat atria [2]; compound alone, 100 μM, 20 min): 11±6 % HSBL
ACFmin within 20 min (isolated rat atria [2]; compound alone, 100 μM, 20 min): 16±6 % HDBL
ACFmax at the beginning of adding the compound (isolated rat atria [2]; compound alone, 100 μM): 24±9 % HSBL
ACFmin at the beginning of adding the compound (initial decrease) (isolated rat atria [2]; compound alone, 100 μM): 9±4 % HDBL

CC(C)NCC(O)c1ccc(O)c(O)c1 (stereo not shown) [isoprenaline, isoprenaline hydrochloride]
ACR (% increase baseline) (isolated rat atria [1]; [3]): 68±12 % increase baseline
threshold concentration for ACR increase (isolated rat atria [1]; isoprenaline alone): 10^-10 M
ACF (% increase baseline) (isolated rat atria [2]; [3]): 14±6 % increase baseline
threshold concentration of ACFmax curve (isolated rat atria [2]; isoprenaline alone): 10^-10 M
maximum ACFmax (isolated rat atria [2]; isoprenaline alone, 3×10^-8 M): 21 % HSBL
ACF maximum, higher than systolic base line (HSBL) (isolated rat atria [2]; isoprenaline alone, 10^-6 M): 14±6 % HSBL
ACFmin, higher than diastolic base line (HDBL) (isolated rat atria [2]; isoprenaline alone, 10^-6 M): 10.23±5 % HDBL
threshold concentration for ACF increase (isolated rat atria [2]; isoprenaline alone, cumulative concentrations): 10^-10 M

Cc1cc(=O)[nH]c2ccc(OCCCC(=O)N3CCC(C)CC3)cc12 [mc2, 6-(4-(4-methylpiperidin-1-yl)-4-oxobutoxy)-4-methylquinolin-2(1H)-one]
ACR (% increase baseline) (isolated rat atria [1]; 10 μM mc2 + 1 μM isoprenaline): 50±10 % increase baseline
ACR (% increase baseline) (isolated rat atria [1]; 100 μM mc2 + 1 μM isoprenaline): 6±7 % increase baseline
ACR increase, percentage over the base line (isolated rat atria [1]): did not change
IC50 (PDE3A): 2000 nM
ACF (% increase baseline) (isolated rat atria [2]; 10 μM mc2 + 1 μM isoprenaline): 3±1 % increase baseline
ACF (% increase baseline) (isolated rat atria [2]; 100 μM mc2 + 1 μM isoprenaline): 60±5 % increase baseline
ACF reached in 20 min (isolated rat atria [2]; compound alone, 100 μM, 20 min): 40±7 % HSBL
ACFmin within 20 min (isolated rat atria [2]; compound alone, 100 μM, 20 min): 36±6 % HDBL
ACF change when compound was added (initial) (isolated rat atria [2]; compound alone, 100 μM, at addition): -1.76%
ACFmax at the beginning of adding the compound (isolated rat atria [2]; compound alone, 100 μM): increased continuously from the beginning
ACFmin at the beginning of adding the compound (initial decrease) (isolated rat atria [2]; compound alone, 100 μM): -6 % HDBL
isoprenaline-augmented ACF in presence of compound (isolated rat atria [2]; isoprenaline 10^-6 M + compound 10^-5 M): 3±1 % HSBL

Cc1cc(=O)[nH]c2ccc(OCCCC(=O)N3CCC(O)CC3)cc12 [mc3, 6-(4-(4-hydroxypiperidin-1-yl)-4-oxobutoxy)4-methylquinolin-2(1H)-one]
effect on isoprenaline concentration-response curve (ACR) (isolated rat atria [1]; [4]): did not make any significant changes
ACR increase, percentage over the base line (isolated rat atria [1]): did not change
IC50 (PDE3A): 1000 nM
effect on isoprenaline concentration-response curve (ACF) (isolated rat atria [2]; [4]): did not change
ACF increase, percentage over the base line (isolated rat atria [2]; compound alone, 100 μM): did not change

Cc1cc(=O)[nH]c2ccc(OCCCC(=O)N3CCCC3)cc12 [mc6, 6-(4-oxo-4-(pyrrolidin-1-yl)butoxy)-4-methylquinolin-2(1H)-one]
ACR increase, percentage over the base line (isolated rat atria [1]): 65±6%
isoprenaline-induced ACR in presence of compound (isolated rat atria [1]): 91±6 % HSBL
ACF increase, percentage over the base line (isolated rat atria [2]; compound alone, 100 μM): 11±4%
